Tests used:
[1] = test system: Canis familiaris; assay: Effect on respiratory function in spontaneously breathing mongrel dog assessed as change in heart rate at 5 mg/kg after intravenous infusion for 60 mins (RVb= -0.9+/-5.8 %); assay type: functional, Canis lupus familiaris
[2] = test system: Rattus norvegicus; assay: Ex vivo receptor occupancy of CRF receptor in rat brain at 3 mg/kg, po by [125I]sauvagine binding and autoradiography relative to control; assay type: functional
Summary of the method: (§1)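 Rats were given 0.3, 1, 3, 10 or 30 mg/kg po in 0.25% Methocel 60 min before sacrifice. Brains were removed, sectioned and frozen at −80 °C. Ex vivo CRF receptor binding gave occupancy relative to vehicle-treated rats, reported as mean ± SEM.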

[3] = test system: Canis familiaris; assay: Effect on respiratory function in spontaneously breathing mongrel dog assessed as change in tidal volume at 5 mg/kg after intravenous infusion for 6 mins (RVb= 5.8+/-3.8 %); assay type: functional, Canis lupus familiaris
[4] = Elimination half life in chimpanzee at 1 mg/kg, po; assay type: ADME, organism-based, Pan troglodytes; set-up: dose 1 mg/kg, route oral; details: in vivo, read-out: beta t1/2 (converted)
Summary of the method: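 Two alert chimpanzees were given 1 mg/kg po as a 1 mg/mL suspension in 50:50 (v/v) 0.5% methylcellulose and Tang orange juice containing 1% Tween-80. EDTA blood was taken predose and at 2–96 h. Bioavailability was calculated against a 0.5 mg/kg iv dose given to one animal.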

[5] = test system: Canis familiaris; assay: Effect on respiratory function in spontaneously breathing mongrel dog assessed as change in minute volume at 5 mg/kg after intravenous infusion for 15 mins (RVb= -4.7+/-3.4 %); assay type: functional, Canis lupus familiaris
[6] = test system: Rattus norvegicus; assay: Toxicity in rat assessed as total distance traveled at 10 mg/kg, po after 1 hr by spontaneous locomotor test; assay type: functional
Summary of the method: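 Rat spontaneous locomotor activity test with oral dosing in 0.25% Methocel 1 h before testing, at doses up to 100 mg/kg. Values are mean ± SEM, with N rats per group, compared with the vehicle (zero-dose) group.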

[7] = Clearance in rat at 1 mg/kg, iv and 5 mg/kg, po; assay type: ADME, organism-based; details: in vivo
Summary of the method: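 Rats (n = 3) received 1 mg/kg iv in 10% DMAC, 70% propylene glycol and deionized water, or 5 mg/kg orally in 0.5% methylcellulose.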

[8] = Plasma concentration in spontaneously breathing dog at 5 mg/kg, iv after 60 mins; assay type: ADME, organism-based, Canis lupus familiaris; set-up: dose 5 mg/kg, route intravenous
Summary of the method: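 Spontaneously breathing, barbiturate-anesthetized mongrel dogs (n = 4) infused iv at 5.0 mg/kg over 6 min. Total pooled plasma concentrations taken at 6, 15, 30 and 60 min.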

[9] = test system: Canis familiaris; assay: Effect on respiratory function in spontaneously breathing mongrel dog assessed as change in pulmonary compliance at 5 mg/kg after intravenous infusion for 60 mins (RVb= -4.8+/-[…]); assay type: functional, Canis lupus familiaris
[10] = test system: Rattus norvegicus; assay: Effect on acute renal function in rat assessed as change in urine potassium level per 100 gm body weight at 30 mg/kg, po (RVb= 60.3+/-11.1 mg/dl); assay type: functional
[11] = test system: Canis familiaris; assay: Effect on respiratory function in spontaneously breathing mongrel dog assessed as change in mean arterial pressure at 5 mg/kg after intravenous infusion for 60 mins (RVb= 5.1+/-3.5 %); assay type: functional, Canis lupus familiaris, Artery
[12] = Tmax in rat at 5 mg/kg, po; assay type: ADME, organism-based; set-up: dose 5 mg/kg, route oral; details: in vivo
Summary of the method: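 Rats (n = 3) dosed iv at 1 mg/kg in 10% DMAC, 70% propylene glycol and deionized water, and orally at 5 mg/kg in 0.5% methylcellulose.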

[13] = test system: Canis familiaris; assay: Effect on respiratory function in spontaneously breathing mongrel dog assessed as change in mean arterial pressure at 5 mg/kg after intravenous infusion for 30 mins (RVb= 4.0+/-3.0 %); assay type: functional, Canis lupus familiaris, Artery
[14] = test system: Rattus norvegicus; assay: Ex vivo receptor occupancy of CRF receptor in rat brain at 0.3 mg/kg, po by [125I]sauvagine binding and autoradiography relative to control; assay type: functional; summary of the method: as §1
[15] = test system: Canis familiaris; assay: Effect on respiratory function in spontaneously breathing mongrel dog assessed as change in peak expiratory flow at 5 mg/kg after intravenous infusion for 6 mins (RVb= 3.6+/-3.7 %); assay type: functional, Canis lupus familiaris
[16] = test system: Canis familiaris; assay: Effect on respiratory function in spontaneously breathing mongrel dog assessed as change in tidal volume at 5 mg/kg after intravenous infusion for 30 mins (RVb= 6.1+/-5.6 %); assay type: functional, Canis lupus familiaris
[17] = test system: Canis familiaris; assay: Effect on respiratory function in spontaneously breathing mongrel dog assessed as change in pulmonary compliance at 5 mg/kg after intravenous infusion for 30 mins (RVb= -2.8+/-4.0 %); assay type: functional, Canis lupus familiaris
[18] = test system: Rattus norvegicus; assay: Effect on acute renal function in rat assessed as change in osmolality in urine per 100 gm body weight at 30 mg/kg, po (RVb= 325+/-1.9 mg/dl); assay type: functional
[19] = test system: Canis familiaris; assay: Effect on respiratory function in spontaneously breathing mongrel dog assessed as change in peak expiratory flow at 5 mg/kg after intravenous infusion for 30 mins (RVb= -3.3+/-6.4 %); assay type: functional, Canis lupus familiaris
[20] = test system: Rattus norvegicus; assay: Toxicity in rat assessed as time spent on rotarod at 3 mg/kg, po after 1 hr by rotarod test; assay type: organism-based; set-up: dose 3 mg/kg, route oral; details: in vivo
Summary of the method: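 Rats, n = 8 per dose, dosed po in 0.25% Methocel 1 h before testing, at 0, 1.0, 3.0, 10, 30 and 100 mg/kg. Read-out is time on rotorod (s), mean ± SEM, compared with the vehicle (zero-dose) group.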

[21] = test system: Canis familiaris; assay: Cardiovascular activity in dog assessed as increase in mean […] pressure at 3 mg to 5 mg/kg, iv by dose escalation study; assay type: functional, Canis lupus familiaris
Summary of the method: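 Anesthetized mongrel dogs on sodium pentobarbital, mechanically ventilated, with left ventricular and arterial pressure transducers and ECG. Four dogs received 6 min iv infusions at escalating 0.3, 1, 3 and 5 mg/kg, 30 min apart; four control dogs received vehicle on the same schedule. Mean arterial pressure and dP/dt were recorded; plasma was sampled after each infusion.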

[22] = Plasma concentration in dog at 3 mg/kg after […]; assay type: ADME, organism-based, Canis lupus familiaris; set-up: dose 3 mg/kg, route intravenous; details: iv
[23] = Elimination half life in chimpanzee at 0.5 mg/kg, iv; assay type: ADME, organism-based, Pan troglodytes; set-up: dose 0.5 mg/kg, route intravenous; details: in vivo, read-out: beta t1/2 (converted)
Summary of the method: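 One chimpanzee received 0.5 mg/kg iv over 10 min (0.2 mL/kg) in 10% DMAC, 70% propylene glycol and deionized water. Blood was drawn into EDTA predose and at 6, 15, 30 min and 2, 4, 6, 9, 12, 24, 36, 48, 72 and 96 h.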

[24] = test system: Rattus norvegicus; assay: Toxicity in rat assessed as time spent on rotarod at 100 mg/kg, po after 1 hr by rotarod test; assay type: organism-based; set-up: dose 100 mg/kg, route oral; details: in vivo
Summary of the method: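 Rats (N = 8 per dose) dosed po in 0.25% Methocel 1 h before rotorod testing. Time on rotorod in s, given as mean ± SEM against a vehicle (zero dose) group.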

[25] = AUC (0 to infinity) in chimpanzee at 1 mg/kg, po; assay type: ADME, organism-based, Pan troglodytes; set-up: time infinity, dose 1 mg/kg, route oral; details: plasma
Summary of the method: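 Chimpanzee PK. Oral: 1 mg/kg in two alert animals, given as a 1 mg/mL suspension in 50–50 (v/v) 0.5% methylcellulose/Tang orange juice with 1% Tween-80. IV: 0.5 mg/kg in one animal in 10% DMAC, 70% propylene glycol and deionized water, infused over 10 min (0.2 mL/kg). EDTA blood was taken predose and at 2–96 h; iv sampling added 6, 15 and 30 min.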

[26] = test system: Canis familiaris; assay: Effect on respiratory function in spontaneously breathing mongrel dog assessed as change in airway resistance at 5 mg/kg after intravenous infusion for 6 mins (RVb= 3.9+/-4.7 %); assay type: functional, Canis lupus familiaris
[27] = test system: Canis familiaris; assay: Effect on respiratory function in spontaneously breathing mongrel dog assessed as change in heart rate at 5 mg/kg after intravenous infusion for 30 mins (RVb= -0.9+/-3.8 %); assay type: functional, Canis lupus familiaris

- half-life [4]: 26 h
- clearance [7]: 17.9 mL/min/kg
- concentration at 1 h [8]: 229 nM
- Tmax [12]: 0.75 h
- concentration at 0.5 h [22]: 1290 nM
- half-life [23]: 30 h
- AUC(0-inf) [25]: 11.7 µM·h
Compound: CC[C@@H](C)Nc1nc(C)nc2c(-c3ccc(OC)nc3C)c(C)nn12 [PEXACERFONT]
- Activity [1]: -2.3%
- Activity [2]: 59%
- Activity [3]: -3.5%
- Activity [5]: 0.6%
- Activity [6]: 3695 cm
- Activity [9]: 33.8%
- Activity [10]: 32.1 mg/dL
- Activity [11]: 4%
- Activity [13]: 6.2%
- Activity [14]: 37%
- Activity [15]: -12.5%
- Activity [16]: -15.2%
- Activity [17]: -22.3%
- Activity [18]: 240 milliosmole
- Activity [19]: -10.7%
- Time [20]: 162 s
- Activity [21]: 10 mmHg
- Time [24]: 121 s
- Activity [26]: 15.3%
- Activity [27]: -2.5%

Source: ChEMBL document CHEMBL1138476 (J Med Chem, 2009)
